Assay [1] addresses T1, Prostaglandin G/H synthase 2 (Homo sapiens) (UniProt P35354).
T1 sequence (whole entry): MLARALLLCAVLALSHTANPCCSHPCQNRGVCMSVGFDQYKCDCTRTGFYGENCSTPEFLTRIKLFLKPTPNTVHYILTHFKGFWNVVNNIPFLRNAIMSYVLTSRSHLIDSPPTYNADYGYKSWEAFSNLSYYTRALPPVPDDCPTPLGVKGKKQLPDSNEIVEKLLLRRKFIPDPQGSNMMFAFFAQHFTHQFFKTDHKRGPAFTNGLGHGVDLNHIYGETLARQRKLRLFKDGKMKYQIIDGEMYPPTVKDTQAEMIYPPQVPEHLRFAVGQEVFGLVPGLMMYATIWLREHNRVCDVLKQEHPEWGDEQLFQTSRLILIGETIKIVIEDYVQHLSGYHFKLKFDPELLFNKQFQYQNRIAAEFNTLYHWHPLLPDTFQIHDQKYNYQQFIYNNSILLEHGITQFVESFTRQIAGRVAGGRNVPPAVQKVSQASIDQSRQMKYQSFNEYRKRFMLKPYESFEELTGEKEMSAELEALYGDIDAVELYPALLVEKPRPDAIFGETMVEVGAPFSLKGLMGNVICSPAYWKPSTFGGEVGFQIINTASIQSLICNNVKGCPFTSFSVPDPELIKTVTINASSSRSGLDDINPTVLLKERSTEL
Kind of assay: Percentage inhibition of Prostaglandin G/H synthase 2 activity in human whole blood (HWB) at 10 uM. It is filed as tissue-based. In a few lines: (§1)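 COX-2: human whole blood stimulated with lipopolysaccharide 026:B6, 37 °C, 24 h, with aspirin (20 µg/mL) to block COX-1. PGE2 by enzyme immunoassay after centrifugation. Run in duplicate or repeated.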

Assay [2] deals with T2, Prostaglandin G/H synthase 1 (Homo sapiens, UniProt P23219). Put plainly: Percentage of inhibition of Prostaglandin G/H synthase 1 activity in human whole blood (HWB) at 10 uM. It is filed as tissue-based. In a few lines: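 COX-1: human blood left to clot spontaneously 5 h at 37 °C, then A23187 (5 μM) 30 min further. Stopped at 0 °C with EGTA/MeOH; supernatant TXB2 by enzyme immunoassay. Run in duplicate or repeated.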
T2 sequence (P23219 whole entry): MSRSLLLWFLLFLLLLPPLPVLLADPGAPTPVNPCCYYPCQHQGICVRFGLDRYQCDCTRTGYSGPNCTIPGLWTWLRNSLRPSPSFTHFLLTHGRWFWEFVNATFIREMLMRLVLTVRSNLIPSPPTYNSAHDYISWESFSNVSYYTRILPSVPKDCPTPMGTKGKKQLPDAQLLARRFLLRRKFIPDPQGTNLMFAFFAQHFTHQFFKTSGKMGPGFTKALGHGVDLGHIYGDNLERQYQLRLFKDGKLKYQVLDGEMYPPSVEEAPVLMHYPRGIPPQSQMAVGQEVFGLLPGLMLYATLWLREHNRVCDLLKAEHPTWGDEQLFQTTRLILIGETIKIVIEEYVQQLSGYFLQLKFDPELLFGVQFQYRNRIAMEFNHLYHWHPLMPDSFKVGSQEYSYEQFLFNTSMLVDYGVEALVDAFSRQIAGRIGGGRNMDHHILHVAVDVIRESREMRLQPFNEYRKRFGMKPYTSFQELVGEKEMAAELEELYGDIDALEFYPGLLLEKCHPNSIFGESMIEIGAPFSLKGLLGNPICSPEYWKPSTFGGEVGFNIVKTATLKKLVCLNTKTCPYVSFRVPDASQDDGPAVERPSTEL

Assay [3] addresses T1, Prostaglandin G/H synthase 2 (Homo sapiens). Put plainly: Percentage of inhibition of Prostaglandin G/H synthase 2 activity in human whole blood (HWB) at 1 uM. It counts as tissue-based. A digest of the protocol:
as §1

Assay [4] addresses T2, Prostaglandin G/H synthase 1. It is filed as cell-based, U-937.

What is called inhibition is the percentage by which the read-out fell short of the control. The low end stands for a response near the control, the high end for a response far below the control. One may read the IC50 as the concentration needed to halve the response being measured. A lower IC50 goes with greater potency in that assay.

Molecules are shown by their SMILES.

On to `CCCc1c(C(=O)O)cnc2c(-c3ccc(F)cc3)c(-c3ccc(S(C)(=O)=O)cc3)nn12`, for which the inhibition in assay [1] turned out to be 0%; in assay [2], 7.4%; in assay [3] it was 31.9%.
Regarding `Cc1nc2c(-c3ccc(F)cc3)c(-c3ccc(S(C)(=O)=O)cc3)nn2c(C)c1C`, in assay [4], the IC50 was > 10 µM. The same compound gave an inhibition in assay [2] of 61.3%.
In the case of `CS(=O)(=O)c1ccc(-c2nc3cnccc3n2-c2ccc(F)cc2)cc1`, the values for the inhibition in assay [1] and in assay [2] were 21.3% and 34.3%, respectively.
As to `CS(=O)(=O)c1ccc(-c2nn3c4c(cnc3c2-c2ccc(F)cc2)SCC4)cc1`, the inhibition in assay [1] is 90.7%; in assay [2], 7%; in assay [3] it was 14.8%.
The like results for `Cc1cnc2c(-c3ccc(F)c(F)c3)c(-c3ccc(S(C)(=O)=O)cc3)nn2c1C` were, in that order, 100%, 36.3% and 100%.
Consider `CCOC(=O)c1cc(C)n2nc(-c3ccc(S(C)(=O)=O)cc3)c(-c3ccc(F)cc3)c2n1`, for which the inhibition turned out to be 41% in assay [1] and 8% in assay [2].
On to `Cc1ccnc2c(-c3ccc(F)cc3)c(-c3ccc(S(C)(=O)=O)cc3)nn12`, for which the IC50 in assay [4] is > 10 µM. For the same compound, the inhibition in assay [2] came to 50.5%.
For `Cc1ccn2c(-c3ccc(F)cc3)c(-c3ccc(S(C)(=O)=O)cc3)nc2c1C`, the inhibition is 66.7% in assay [1], 0% in assay [2] and 59.3% in assay [3].
Consider `Cc1cn2c(-c3ccc(F)cc3)c(-c3ccc(S(C)(=O)=O)cc3)nc2c(C)n1`, for which the inhibition worked out at 82.4% in assay [1], 0% in assay [2] and 0% in assay [3].
Turning to `Cc1cc(C(=O)O)nc2c(-c3ccc(F)cc3)c(-c3ccc(S(C)(=O)=O)cc3)nn12`, the inhibition turned out to be 24.6% in assay [1] and 33.5% in assay [2].
On to `CS(=O)(=O)c1ccc(-c2nn3c(C(F)(F)F)ccnc3c2-c2ccc(F)cc2)cc1`, for which the inhibition in assay [1] stood at 90.6%; in assay [2], 0%; in assay [3], 3.5%.
The like results for `CCCCc1cc(C)nc2c(-c3ccc(F)cc3)c(-c3ccc(S(C)(=O)=O)cc3)nn12` were, in that order, 58.3%, 0% and 11%.
For the compound `CCCc1ccnc2c(-c3ccc(F)cc3)c(-c3ccc(S(C)(=O)=O)cc3)nn12`, the inhibition in assay [1] came out at 56.1%; in assay [2], 37.3%; in assay [3], 32.2%.
The matching figures for `CCc1nnc2c(-c3ccc(F)cc3)c(-c3ccc(S(C)(=O)=O)cc3)nn2c1C`: 100%, 61.9% and 74.9%.
`CS(=O)(=O)c1ccc(-c2nn3c4c(cnc3c2-c2ccc(F)cc2)CSC4)cc1`: the inhibition in assay [1] was determined as 93.6%; in assay [2] it was 0%; in assay [3], 25%.
With `Cc1cnn2c(-c3ccc(F)cc3)c(-c3ccc(S(C)(=O)=O)cc3)nc2c1C`, the values for the inhibition in assay [1], in assay [2] and in assay [3] were 100%, 0% and 37.3%, respectively.
The matching figures for `CCCc1cnnc2c(-c3ccc(F)cc3)c(-c3ccc(S(C)(=O)=O)cc3)nn12`: 100%, 29.3% and 43.9%.
As for `CCCCc1nc(C)nc2c(-c3ccc(F)cc3)c(-c3ccc(S(C)(=O)=O)cc3)nn12`, the inhibition in assay [1] was found to be 54.6%; in assay [2], 7.7%.
The matching figures for `CS(=O)(=O)c1ccc(-c2nc3cccnn3c2-c2ccc(F)cc2)cc1`: 61.2% and 47%.
For `CS(=O)(=O)c1ccc(-c2nn3c4c(cnc3c2-c2ccc(F)cc2)CCCC4)cc1`, the results for the inhibition in assay [1], in assay [2] and in assay [3] were 100%, 40.4% and 57.7%, respectively.
In the case of `Cc1cnc2c(-c3ccc(F)cc3)c(-c3ccc(S(C)(=O)=O)cc3)nn2c1`, the IC50 in assay [4] is > 10 µM. In assay [2], this compound showed an inhibition of 8.2%.
For `Cc1cc(Cl)n2nc(-c3ccc(S(C)(=O)=O)cc3)c(-c3ccc(F)cc3)c2n1`, the inhibition in assay [1] came to 14.3%; in assay [2], 32.5%.
Turning to `Cc1nc(C)n2nc(-c3ccc(S(C)(=O)=O)cc3)c(-c3ccc(F)cc3)c2n1`, the inhibition was 90.3% in assay [1], 4.75% in assay [2] and 18.1% in assay [3].
For the compound `Cc1cc2c(nc(-c3ccc(S(C)(=O)=O)cc3)n2-c2ccc(F)cc2)c(C)n1`, the inhibition in assay [1] turned out to be 4.3%; in assay [2], 0%.
For `CCc1c(C)cnc2c(-c3ccc(F)cc3)c(-c3ccc(S(C)(=O)=O)cc3)nn12`, the inhibition in assay [1] is 100%; in assay [2] it was 82.8%; in assay [3], 62.3%.
On to `Cc1c(C(=O)O)cnc2c(-c3ccc(F)cc3)c(-c3ccc(S(C)(=O)=O)cc3)nn12`, for which the inhibition in assay [1] was found to be 56.3%; in assay [2], 8.3%.
As to `Cc1c(CF)cnc2c(-c3ccc(F)cc3)c(-c3ccc(S(C)(=O)=O)cc3)nn12`, the inhibition in assay [1] came to 84.6%; in assay [2], 7.3%; in assay [3], 4.4%.
Take `Cc1cnc2c(-c3ccc(F)cc3)c(-c3ccc(S(C)(=O)=O)cc3)nn2c1-c1ccccc1`: the inhibition in assay [1] worked out at 12.3%; in assay [2] it was 0%.
The matching figures for `CCCCc1nccn2c(-c3ccc(F)cc3)c(-c3ccc(S(C)(=O)=O)cc3)nc12`: 0% and 9.8%.
Take `Cc1ccc(-c2c(-c3ccc(S(C)(=O)=O)cc3)nn3c(C)c(C)cnc23)cc1`: the values for the inhibition in assay [1], in assay [2] and in assay [3] were 100%, 54.2% and 87.6%, respectively.
Take `Cc1cc(C(F)(F)F)nc2c(-c3ccc(F)cc3)c(-c3ccc(S(C)(=O)=O)cc3)nn12`: the inhibition in assay [1] amounted to 57.2%; in assay [2], 2.5%.
The matching figures for `Cc1ccn2c(-c3ccc(F)cc3)c(-c3ccc(S(C)(=O)=O)cc3)nc2n1`: 50.7% and 13.5%.
For the compound `Cc1nnc2c(-c3ccc(F)cc3)c(-c3ccc(S(C)(=O)=O)cc3)nn2c1C`, the values for the inhibition in assay [1], in assay [2] and in assay [3] were 100%, 1.2% and 40.5%, respectively.
With `COc1cc(C)nc2c(-c3ccc(F)cc3)c(-c3ccc(S(C)(=O)=O)cc3)nn12`, the inhibition in assay [1] and in assay [2] was 0% each time.
Take `Cc1cnc2c(-c3ccc(F)c(F)c3)c(-c3ccc(S(N)(=O)=O)cc3)nn2c1C`: the inhibition in assay [1] worked out at 100%; in assay [2], 68.2%; in assay [3], 97.2%.
Turning to `CCCc1c(C)nnc2c(-c3ccc(F)cc3)c(-c3ccc(S(C)(=O)=O)cc3)nn12`, the inhibition in assay [1] is 95%; in assay [2], 18.7%; in assay [3] it was 17.9%.
For the compound `Cc1nc2c(-c3ccc(F)cc3)c(-c3ccc(S(C)(=O)=O)cc3)nn2c(Cl)c1C`, the inhibition in assay [1] came out at 45.8%; in assay [2], 1.2%.
Take `Cc1cnc2c(-c3ccc(F)cc3F)c(-c3ccc(S(C)(=O)=O)cc3)nn2c1C`: the inhibition in assay [1] turned out to be 100%; in assay [2], 80.8%; in assay [3], 61.1%.
The matching figures for `CCCCc1cnnc2c(-c3ccc(F)cc3)c(-c3ccc(S(C)(=O)=O)cc3)nn12`: 89.7%, 69.8% and 0.9%.
In the case of `CS(=O)(=O)c1ccc(-c2nc3cnccn3c2-c2ccc(F)cc2)cc1`, the inhibition in assay [1] is 42.5%; in assay [2], 6%.
As for `CCc1nnc2c(-c3ccc(F)cc3)c(-c3ccc(S(C)(=O)=O)cc3)nn2c1CC`, the inhibition in assay [1] amounted to 100%; in assay [2] it was 88.7%; in assay [3], 50.9%.
Turning to `Cc1cc(O)n2nc(-c3ccc(S(C)(=O)=O)cc3)c(-c3ccc(F)cc3)c2n1`, the values for the inhibition in assay [1] and in assay [2] were 21.9% and 8.1%, respectively.
On to `Cc1cnc2c(-c3ccc(F)cc3)c(-c3ccc(S(N)(=O)=O)cc3)nn2c1C`, for which the inhibition was 99.1% in assay [1], 22% in assay [2] and 22.5% in assay [3].
The matching figures for `Cc1cnc2c(-c3ccc(F)cc3)c(-c3ccc(S(C)(=O)=O)cc3)nn2c1CO`: 100%, 42.7% and 56.5%.
The like results for `CS(=O)(=O)c1ccc(-c2nn3c4c(cnc3c2-c2ccc(F)cc2)CCC4)cc1` were, in that order, 90.4%, 0% and 48.3%.
The matching figures for `CS(=O)(=O)c1ccc(-c2nn3c(-c4ccccc4)ccnc3c2-c2ccc(F)cc2)cc1`: 90.4%, 5.7% and 0%.
Turning to `CC(=O)c1cnc2c(-c3ccc(F)cc3)c(-c3ccc(S(C)(=O)=O)cc3)nn2c1C`, the inhibition in assay [1] amounted to 100%; in assay [2], 71.1%; in assay [3] it was 60.8%.

Values taken from ChEMBL document CHEMBL1134336, “Synthesis and SAR of a new series of COX-2-selective inhibitors: pyrazolo[1,5-a]pyrimidines” (J Med Chem, 2001).
